Data reported in publication PMC12780024 (Nature Communications, 2025).
Square brackets hold non-standard residues; d marks the D form. Ends that are not written are not given here. Hyp = O=C(O)[C@@H]1C[C@@H](O)CN1

Legend:
[1] = target: BAM1 extracellular domain; test: Isothermal titration calorimetry; type: binding, Arabidopsis thaliana; details: read-out: dissociation constant (Kd); ITC, MicroCal ITC200, 37 °C, 1 mM CLE5p into 0.1 mM GST-BAM1, 20 mM Tris-HCl pH 7.5, 25 mM NaCl, 5% glycerol; One Set of Sites; ± fitting errors; repeated twice
Summary of the method: (§1)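 Recombinant GST-fused receptor protein, gel-filtered into titration buffer, titrated at 37 °C with sequential injections of test peptide at 180 s intervals. Cell stirred at 800 rpm, reference power 5 µcal/s. GST alone served as negative control. Data fitted to a one-set-of-sites model to give Kd, stoichiometry N, ΔG, ΔH and -TΔS.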

[2] = target: GHR1 extracellular domain; test: Isothermal titration calorimetry; type: binding, Arabidopsis thaliana; details: read-out: dissociation constant (Kd); ITC, MicroCal ITC200, 37 °C, 1 mM CLE5p into 0.1 mM GST-GHR1, 20 mM Tris-HCl pH 7.5, 25 mM NaCl, 5% glycerol; One Set of Sites; ± fitting errors; repeated twice
Summary of the method: as §1

[3] = test system: Arabidopsis seedlings (primary root); test: Primary root growth inhibition / LRR-RLK screening; type: in vivo, Arabidopsis thaliana; details: 0.75 µM CLE5p
Summary of the method: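 Arabidopsis lrr-rlk mutant seedlings were germinated on 1/2MS agar for 3 days. They were then transferred to 1/2MS agar containing 0.75 µM test peptide. Primary root length was measured after 3 days of peptide treatment.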

[4] = test system: H2O2 accumulation in rosette leaves; test: DAB staining of H2O2 in leaves; type: in vivo, Arabidopsis thaliana; details: 2 h
Summary of the method: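 Four-week-old rosette leaves treated 2 h with test peptide (100 µM) or hormone control (1 µM), then immersed in freshly prepared 100 µg/ml DAB in the dark for 8 h. Fixed and bleached in ethanol/acetic acid/glycerol (3:1:1), rinsed with distilled water, and photographed on a white background for H2O2 staining.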

[5] = test system: stomata (guard cells) of Arabidopsis leaves; test: Stomatal aperture measurement; type: cell-based, Arabidopsis thaliana
Summary of the method: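 Abaxial epidermis peeled from leaves of 3–4-week-old plants. Pore width and length measured by light microscopy and expressed as W/L ratio. n = 15 per time point, at least three independent experiments.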

[6] = test system: SRK2E; test: Protein mobility shift assay; type: cell-based, Arabidopsis thaliana; details: wild type protoplasts, 1 μM, 30 min, Phos-Tag; diminished by phosphatase
Summary of the method: (§2)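 Mesophyll protoplasts (6 × 10^4) transfected with 10 µg 35S::kinase-GFP plasmid and kept 18 h at 21 °C in W5 under continuous light. Treated with 1 µM peptide or ABA for up to 30 min, frozen, ground and lysed (Tris pH 7.5 buffer). Cleared lysate run on Phos-Tag SDS-PAGE and blotted with anti-GFP; tubulin as internal control. For dephosphorylation, lysate incubated with λ-phosphatase at 30 °C for 30 min, with or without NaF/NaVO3 inhibitors.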

[7] = cited from earlier work
[8] = test system: Arabidopsis leaves; test: Time-resolved stomatal conductance; type: in vivo, Arabidopsis thaliana
Summary of the method: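 Plants grown in short days (10/14 h) at 22 °C. Detached leaves equilibrated in an LI-6800 chamber until gsw was stable, then given 2 µM ABA. Chamber settings: 200 µmol m−2 s−1 light (90% red, 10% blue), 22 °C, 75% RH, 400 ppm CO2, […]. Time-resolved gsw reported as mean ± s.d. of at least three biological replicates.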

[9] = test system: SRK2D; test: Protein mobility shift assay; type: cell-based, Arabidopsis thaliana; details: wild type protoplasts, 1 μM, 30 min, Phos-Tag; diminished by phosphatase
Summary of the method: as §2

[10] = target: T1, GST-GHR1 (LRR repeats of GUARD CELL HYDROGEN PEROXIDE-… 1, N-terminal GST fusion) (Arabidopsis thaliana); test: ITC
T1 sequence (C0LGQ9 whole entry, looked up): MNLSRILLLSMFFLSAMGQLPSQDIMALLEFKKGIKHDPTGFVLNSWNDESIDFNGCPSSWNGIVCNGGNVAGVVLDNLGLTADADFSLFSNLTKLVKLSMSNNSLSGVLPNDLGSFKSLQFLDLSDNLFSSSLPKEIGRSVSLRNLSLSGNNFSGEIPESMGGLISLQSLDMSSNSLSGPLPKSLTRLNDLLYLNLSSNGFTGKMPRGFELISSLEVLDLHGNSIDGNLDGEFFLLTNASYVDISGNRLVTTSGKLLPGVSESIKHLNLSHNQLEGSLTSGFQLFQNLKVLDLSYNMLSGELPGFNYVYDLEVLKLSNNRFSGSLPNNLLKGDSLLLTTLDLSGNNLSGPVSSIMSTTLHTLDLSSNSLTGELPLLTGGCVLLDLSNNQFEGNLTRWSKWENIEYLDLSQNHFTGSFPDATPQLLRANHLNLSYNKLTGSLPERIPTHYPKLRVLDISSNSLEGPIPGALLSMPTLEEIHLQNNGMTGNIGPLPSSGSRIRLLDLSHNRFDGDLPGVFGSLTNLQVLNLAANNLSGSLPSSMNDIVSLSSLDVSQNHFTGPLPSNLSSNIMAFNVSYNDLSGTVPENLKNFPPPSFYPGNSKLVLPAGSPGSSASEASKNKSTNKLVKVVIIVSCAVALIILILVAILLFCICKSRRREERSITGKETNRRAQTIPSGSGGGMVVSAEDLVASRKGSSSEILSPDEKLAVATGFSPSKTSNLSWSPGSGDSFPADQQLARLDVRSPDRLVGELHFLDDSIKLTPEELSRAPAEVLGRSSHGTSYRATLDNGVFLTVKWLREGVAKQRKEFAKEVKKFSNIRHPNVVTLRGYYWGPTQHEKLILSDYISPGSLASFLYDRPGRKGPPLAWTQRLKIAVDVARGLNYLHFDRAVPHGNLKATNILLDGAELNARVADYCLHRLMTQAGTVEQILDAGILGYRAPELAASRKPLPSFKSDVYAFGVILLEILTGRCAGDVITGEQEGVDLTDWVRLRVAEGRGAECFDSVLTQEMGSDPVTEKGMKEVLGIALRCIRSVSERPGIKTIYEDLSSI

[11] = target: T2, GST-BAM1 (LRR repeats of BARELY ANY MERISTEM 1, N-terminal GST fusion) (Arabidopsis thaliana); test: ITC
T2 sequence (O49545 whole entry, looked up): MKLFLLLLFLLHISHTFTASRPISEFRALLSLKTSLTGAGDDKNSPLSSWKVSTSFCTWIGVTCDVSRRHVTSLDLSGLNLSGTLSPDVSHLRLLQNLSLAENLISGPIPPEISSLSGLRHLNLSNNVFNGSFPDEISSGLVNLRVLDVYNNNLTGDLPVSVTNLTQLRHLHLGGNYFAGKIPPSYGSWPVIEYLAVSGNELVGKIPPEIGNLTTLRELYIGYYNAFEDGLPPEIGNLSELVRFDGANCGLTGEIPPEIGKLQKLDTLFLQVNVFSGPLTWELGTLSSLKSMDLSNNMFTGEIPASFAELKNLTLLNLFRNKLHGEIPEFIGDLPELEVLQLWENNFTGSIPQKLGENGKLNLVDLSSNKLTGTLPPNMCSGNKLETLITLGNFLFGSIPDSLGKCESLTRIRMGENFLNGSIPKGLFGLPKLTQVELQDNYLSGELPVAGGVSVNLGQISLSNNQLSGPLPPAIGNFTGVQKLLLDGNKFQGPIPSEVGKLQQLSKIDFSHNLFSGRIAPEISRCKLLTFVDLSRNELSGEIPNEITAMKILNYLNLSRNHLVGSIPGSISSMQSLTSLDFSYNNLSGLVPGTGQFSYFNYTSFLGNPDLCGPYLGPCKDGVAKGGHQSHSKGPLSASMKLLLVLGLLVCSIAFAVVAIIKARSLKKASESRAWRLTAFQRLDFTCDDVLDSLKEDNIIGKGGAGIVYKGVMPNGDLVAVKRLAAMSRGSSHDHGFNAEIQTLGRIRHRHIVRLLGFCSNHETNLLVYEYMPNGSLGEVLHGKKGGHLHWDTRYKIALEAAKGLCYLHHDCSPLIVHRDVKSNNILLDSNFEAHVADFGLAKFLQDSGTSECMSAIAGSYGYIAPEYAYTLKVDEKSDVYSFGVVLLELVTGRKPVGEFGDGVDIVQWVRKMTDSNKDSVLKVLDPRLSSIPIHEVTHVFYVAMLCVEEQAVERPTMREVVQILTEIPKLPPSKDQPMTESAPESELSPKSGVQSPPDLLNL

## CLE5p: mature CLE5 dodecapeptide, hydroxyproline at residues 4 and 7, non-arabinosylated (RVS[Hyp]GG[Hyp]DPQHH)
[1]
  Kd: 2.52 µM
[2]
  Kd: 7.39 µM
[3]; bam1-3, ghr1, bam1-3ghr1 seedlings
  root growth inhibition, in words: Neither single bam1-3 and ghr1 nor double bam1-3ghr1 mutants showed significant growth defects
[3]; bam3 and wild type seedlings
  root growth inhibition, in words: sensitive to the CLE5p-induced root growth inhibition
[4]; 100 µM CLE5p, detached leaves
  H2O2 accumulation (DAB staining): no hydrogen peroxide (H2O2) accumulation
[5]; rbohDrbohF double mutant leaves
  stomatal closure: induced stomatal closure

## CC1=CC(=O)CC(C)(C)[C@@]1(O)/C=C/C(C)=C\C(=O)O [ABA, abscisic acid]
[6]
  SRK2E-GFP mobility shift (phosphorylation): a distinct band shift was detected
[7]
  stomatal closure: induce rapid stomatal closure
[8]; 35S::SRK2E(Triple A)/srk2e leaves, 2 µM ABA
  stomatal conductance response to ABA: insensitive to the ABA treatment
[8]; 35S::SRK2E/srk2e leaves, 2 µM ABA, compared to srk2e
  stomatal conductance response to ABA: decreased rapidly
[8]; bam1-3, ghr1, bam1-3ghr1 leaves, 2 µM ABA
  stomatal conductance response to ABA: insensitive to the ABA-induced reduction of stomatal conductance
[8]; cle5-1 leaves, 2 μM ABA
  stomatal conductance response to ABA: insensitive to ABA treatment
[8]; pGC1::CLE5/cle5-1 leaves (stomata-specific CLE5), 2 μM ABA
  stomatal conductance response to ABA: sufficient to elicit ABA-induced stomatal closure
[8]; wild type and pCLE5::CLE5/cle5-1 leaves, 2 μM ABA
  stomatal conductance response to ABA: began to close their stomata promptly after ABA application
[9]
  SRK2D-GFP mobility shift (phosphorylation): a distinct band shift was detected
[4]; 1 µM ABA
  H2O2 accumulation (DAB staining): induced H2O2 accumulation
[5]; cle5-1 and bam1-3ghr1 leaves, 2 µM ABA, 30 min
  stomatal closure: failed to induce stomatal closure

## CLE25p: root-derived CLE peptide transported from roots to leaves (RKVPNGPDPIHN; ends and bridges not checked; UniProt Q8LFL4 58-69, looked up)
[7]; root-derived, transported from roots to leaves
  drought stress response: promotes drought stress resistance by stimulating ABA biosynthesis

## RVS[Hyp]GG[Hyp]DPQHH [CLE5 dodecapeptide (CLE5p)]
[10]
  Kd: 7.39 µM
[11]
  Kd: 2.52 µM
